The test system of assay [1] is Candida albicans. Kind of assay: Induction of membrane permiablization in drug resistant Candida albicans DF2672R at 4 times MIC after 1 to 2 hrs by SYTOX green dye based spectrofluorometric assay. The assay is classed as functional. The essentials:
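Overnight cultures washed and resuspended in PBS at OD600 0.2, then loaded with 0.3 μM SYTOX Green in the dark. After the signal stabilised, compound in PBS/DMF was added (final DMF 0.5%; 0.5% DMF as control). Fluorescence (ex 504/em 523 nm) followed continuously for 1–2 h; biological replicates.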

The test system of assay [2] is Candida albicans. Kind of assay: Antifungal activity against drug resistant Candida albicans DF2672R after 24 hrs by two fold serial dilution method. The assay is classed as functional. The essentials: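 Candida grown on Sabouraud dextrose agar at 35 °C for 24 h, adjusted to ~5×10^3 CFU/mL. Two-fold dilutions from 100 to 0.78 μg/mL in Sabouraud dextrose broth, incubated at 35 °C for 24 h. MIC is the lowest concentration inhibiting growth by eye and by OD600. CLSI-based with minor modifications.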

The test system of assay [3] is Candida albicans. The assay can be described thus: Fungicidal activity against drug resistant Candida albicans DF2672R at 1 time MIC after 24 hrs by time kill assay. Format: functional. The method, boiled down: (§1)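 Cells at 10^5–10^6 CFU/mL exposed to 1×, 2×, 4× or 8× MIC at 35 °C. Samples taken at 0.5, 1, 2, 4, 8 and 24 h, serially diluted in PBS and plated on SDA. CFU counted after 24 h at 35 °C; biological replicates.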

The test system of another assay is Aspergillus brasiliensis. The assay can be described thus: Antifungal activity against Aspergillus brasiliensis TCC16404 after 48 hrs by two fold serial dilution method. The assay is classed as functional. The settings on record: TCC16404, 48 h. The essentials:
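Moulds grown on potato dextrose agar, 30 °C, 4 days; inoculum adjusted to about 5×10^3 CFU/mL. Two-fold serial dilutions in RPMI-1640 broth, 100 to 0.78 μg/mL final, mixed with equal volume of cell suspension; incubated 30 °C, 48 h. MIC = lowest concentration inhibiting growth, judged visually and by OD530.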

For assay [4], the system named is Candida albicans. The assay can be described thus: Fungicidal activity against drug resistant Candida albicans DF2672R at 4 times MIC after 1 hr by time kill assay relative to control. The assay is classed as functional. The essentials:
as §1

Assay [5] deals with Candida albicans. The assay can be described thus: Antifungal activity against drug resistant Candida albicans DF2672R measured after 27 passages by two fold serial dilution method. Format: functional. The essentials:
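Serial passage: cells from duplicate tubes at 0.5× MIC adjusted to ~5×10^3 CFU/mL and used as the inoculum for the next broth microdilution MIC, 24 h at 35 °C. Repeated for 27–30 passages, with biological replicates.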

A further assay deals with Staphylococcus aureus. Kind of assay: Antibacterial activity against Staphylococcus aureus DM4001R by two fold serial dilution method. Format: functional. The method, boiled down:
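Broth microdilution (CLSI, minor modifications) in Sabouraud dextrose, Mueller−Hinton or RPMI 1640 broth; two-fold serial dilutions of compound from stock to final 100 to 0.78 μg/mL. MIC taken as lowest concentration giving no visible growth.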

Assay [6] is described as follows: Cytotoxicity against human corneal fibroblasts assessed as reduction in cell viability after 4 hrs by LDH assay. The assay is classed as cell-based. The following applies: Corneal fibroblast. The method, boiled down: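 LDH release assay on human corneal fibroblasts seeded at 10000 cells per well, exposed to a range of compound concentrations up to 100 μM. 1% Triton X-100 served as positive control and 0.5% DMSO as negative control; biological replicates.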

Assay [7] deals with Candida albicans. The assay can be described thus: Antifungal activity against drug resistant Candida albicans DF2672R infected C57BL6 mouse cornea at 0.2% administered topically for every 20 mins during the first hour and every 1 hr during the next 6 hrs by serial dilution method. Format: functional. The essentials:
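C57BL6 mice aged 7–8 weeks (19–23 g), immunosuppressed with cyclophosphamide 100 mg/kg ip at 4 days and 1 day before infection and on day 1 after. Left cornea scratched under xylazine/ketamine, then 20 μL of ~5×10^7 CFU/mL yeast in PBS applied. Treatment started 1 day later; PBS served as control; four mice per group. Corneal fungal load counted by serial dilution plating on SDA.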

Assay [8] deals with Candida albicans. The assay can be described thus: Synergistic antifungal activity against drug resistant Candida albicans DF2672R after 24 hrs in presence of terbinafine by checkerboard assay. Format: functional. The method, boiled down: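 Checkerboard combination of each compound with a second antifungal, following a previously reported procedure. FIC = MIC of A in combination/MIC of A alone + MIC of B in combination/MIC of B alone.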

Values after ≈ are worked out from the molar mass of the structure shown. Active and inactive are the calls of the source. No cut-off for these calls is given here.

For `COc1c(OCC(O)CNC(=N)N)cc2oc3cc(OCC(O)CNC(=N)N)c(CC=C(C)C)c(O)c3c(=O)c2c1CC=C(C)C` (stereo not given), the outcome in the assay on Candida albicans [1], in the assay on Candida albicans [3] and in the assay on Candida albicans [5] was Active. For the same molecule, the MIC – broadly, the least concentration at which growth counts as inhibited – against Candida albicans [2] was 0.78 µg/mL (≈ 1.22 µM); against Aspergillus brasiliensis, 3.13 µg/mL (≈ 4.88 µM); with Staphylococcus aureus it was 1.56 to 3.13 µg/mL (≈ 2.43 to 4.88 µM). Also, the figures for the Activity in the assay on Candida albicans [4] and in the assay on Candida albicans [7] were 99.9% and 92.8%, respectively. Besides, the IC50 (commonly the point on the concentration scale where inhibition reaches its midpoint) in assay [6] was over 100 µM. Besides, the “fractional inhibitory concentration index (FICI)” value in the assay with Candida albicans [8] is on record as 0.44.

For the origin of these results see ChEMBL document CHEMBL4028907, “Semisynthesis and Biological Evaluation of Xanthone Amphiphilics as Selective, Highly Potent Antifungal Agents to Combat Fungal Resistance” (J Med Chem, 2017).
